ChEMBL document CHEMBL1125113, “(S)-5-fluoro-8-hydroxy-2-(dipropylamino)tetralin: a putative 5-HT1A-receptor antagonist” (J Med Chem, 1990)

What was measured:
[1] = biological target: T1, Aromatic-L-amino-acid decarboxylase (Homo sapiens) (UniProt P20711); assay: The effect on the accumulation of DOPA in rat brain(striatum), by subcutaneous administration at a dose of 10(umol/kg); type: functional, organism-based; conditions: target entry is the homologue from another species
T1 sequence (whole entry): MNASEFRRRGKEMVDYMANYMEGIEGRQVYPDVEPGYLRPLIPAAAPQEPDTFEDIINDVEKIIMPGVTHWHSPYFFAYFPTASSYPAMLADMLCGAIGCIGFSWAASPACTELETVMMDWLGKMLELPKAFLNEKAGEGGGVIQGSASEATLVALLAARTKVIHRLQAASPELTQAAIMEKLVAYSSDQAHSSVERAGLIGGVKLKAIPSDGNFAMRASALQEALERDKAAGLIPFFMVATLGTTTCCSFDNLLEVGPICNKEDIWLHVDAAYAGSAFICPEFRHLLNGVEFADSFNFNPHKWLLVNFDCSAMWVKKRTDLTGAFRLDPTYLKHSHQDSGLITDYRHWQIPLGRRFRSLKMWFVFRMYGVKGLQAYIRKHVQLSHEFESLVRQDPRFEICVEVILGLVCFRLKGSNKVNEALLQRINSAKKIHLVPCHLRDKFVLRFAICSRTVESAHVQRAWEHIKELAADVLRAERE
In short: (§1)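 Nonpretreated rats received the test drug sc 60 min before death. The decarboxylase inhibitor NSD 1015 (287 µmol/kg sc) was given 30 min before death. Brain 5-HTP and DOPA in limbic and striatal regions were measured by HPLC with electrochemical detection. Values are means ± SEM, with n = 9 controls and 5–7 per experimental group.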

[2] = biological target: T1, Aromatic-L-amino-acid decarboxylase (Homo sapiens); assay: The effect on the accumulation of DOPA in rat brain(limbic), by subcutaneous administration at a dose of 10(umol/kg); type: functional, organism-based; conditions: target entry is the homologue from another species; in short: as §1
[3] = biological target: T2, 5-hydroxytryptamine receptor 1A (Rattus norvegicus, UniProt P19327); assay: Binding affinity towards 5-hydroxytryptamine 1A receptor sites in cortical membranes using [3H]8-OH-DPAT as radioligand; type: cell membranes
T2 sequence (P19327 whole entry): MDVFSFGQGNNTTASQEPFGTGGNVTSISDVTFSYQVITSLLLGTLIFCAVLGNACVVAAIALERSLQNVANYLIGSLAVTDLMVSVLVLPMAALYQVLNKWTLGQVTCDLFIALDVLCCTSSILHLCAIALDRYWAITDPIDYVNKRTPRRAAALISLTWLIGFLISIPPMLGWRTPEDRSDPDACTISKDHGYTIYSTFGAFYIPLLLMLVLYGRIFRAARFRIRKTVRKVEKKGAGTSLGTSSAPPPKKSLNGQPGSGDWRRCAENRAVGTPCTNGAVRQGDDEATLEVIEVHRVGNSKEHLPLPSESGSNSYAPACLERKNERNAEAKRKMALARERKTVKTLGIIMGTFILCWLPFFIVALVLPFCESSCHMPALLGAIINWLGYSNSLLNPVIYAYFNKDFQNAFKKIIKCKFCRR

Rattus norvegicus [4] = assay: The effect on the accumulation of 5-HTP in rat brain(striatum), by subcutaneous administration at a dose of 32(umol/kg); type: functional; in short: as §1
Rattus norvegicus [5] = assay: The effect on the accumulation of 5-HTP in rat brain(limbic), by subcutaneous administration at a dose of 10(umol/kg); type: functional; in short: as §1
Rattus norvegicus [6] = assay: The effect on the accumulation of 5-HTP in rat brain(striatum), by subcutaneous administration at a dose of 10(umol/kg); type: functional; in short: as §1
Rattus norvegicus [7] = assay: The effect on the accumulation of 5-HTP in rat brain(limbic), by subcutaneous administration at a dose of 0.32(umol/kg); type: functional; in short: as §1
Rattus norvegicus [8] = assay: The effect on the accumulation of 5-HTP in rat brain(striatum), by subcutaneous administration at a dose of 0.32(umol/kg); type: functional; in short: as §1
[9] = biological target: T1, Aromatic-L-amino-acid decarboxylase (Homo sapiens); assay: The effect on the accumulation of DOPA in rat brain(limbic), by subcutaneous administration at a dose of 0.32(umol/kg); type: functional, organism-based; conditions: target entry is the homologue from another species; in short: as §1
[10] = biological target: T1, Aromatic-L-amino-acid decarboxylase (Homo sapiens); assay: The effect on the accumulation of DOPA in rat brain(striatum), by subcutaneous administration at a dose of 0.32(umol/kg); type: functional, organism-based; conditions: target entry is the homologue from another species; in short: as §1

SMILES | Potencymean [1] [ng/g] | Potencymean [2] [ng/g] | Ki [3] [µM] | Potencymean (Rattus norvegicus [4]) [ng/g] | Potencymean (Rattus norvegicus [5]) [ng/g] | Potencymean (Rattus norvegicus [6]) [ng/g] | Potencymean (Rattus norvegicus [7]) [ng/g] | Potencymean (Rattus norvegicus [8]) [ng/g] | Potencymean [9] [ng/g] | Potencymean [10] [ng/g]
CCCN(CCC)[C@H]1CCc2c(F)ccc(O)c2C1 | < 682 | 324 | 0.052 | 91.4 | 152 |  |  |  |  | 
CCCN(CCC)[C@@H]1CCc2c(F)ccc(O)c2C1 | 1190 | 398 | 0.0061 |  | <86.5 | <59.7 |  |  |  | 
CCCN(CCC)[C@@H]1CCc2cccc(O)c2C1 |  |  |  |  |  |  | <103 | <53.3 | 371 | 909
